Laboratory results reported in ChEMBL document CHEMBL4406880, “Design, synthesis, and bioactivity of dihydropyrimidine derivatives as kinesin spindle protein inhibitors” (Bioorg Med Chem, 2019).

Assays:
Type in all cases: functional
[1] = tested on: MDA-MB-231; test: Growth inhibition of human MDA-MB-231 cells assessed as growth percentage at 10 uM incubated for 48 hrs by sulforhodamine B assay relative to control; settings: MDA-MB-231, 48 h, read-out: Activity
How it was run: (§1)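 NCI-60 one-dose screen. Cells in RPMI 1640 with 5% FBS and 2 mM L-glutamine, seeded at 5,000–40,000 cells/well according to doubling time, and preincubated overnight at 37 °C, 5% CO2. A time-zero plate was TCA-fixed at drug addition. Compound from DMSO stock, final 10 µM, 48 h; DMSO vehicle controls. Fixation with TCA, 10% final (16% for suspension cells). SRB stain, Tris solubilization, A515. Result given as % growth versus untreated cells.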

[2] = tested on: RXF 393; test: Growth inhibition of human RXF393 cells assessed as growth percentage at 10 uM incubated for 48 hrs by sulforhodamine B assay relative to control; settings: RXF 393, 48 h, read-out: Activity
How it was run: (§2)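 NCI-60 single-dose screen. Cells were grown in RPMI 1640 with 5% FBS and 2 mM L-glutamine and plated at 5,000–40,000 cells/well. After an overnight preincubation at 37 °C in 5% CO2, compound was added at a final 10 µM from a DMSO stock, with DMSO/PBS controls. After 48 h, cells were TCA-fixed and stained with 0.4% SRB, and absorbance was read at 515 nm. Growth is given as a percentage of untreated control.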

[3] = tested on: HCC 2998; test: Growth inhibition of human HCC2998 cells assessed as growth percentage at 10 uM incubated for 48 hrs by sulforhodamine B assay relative to control; settings: HCC 2998, 48 h, read-out: Activity
How it was run: (§3)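 NCI-60 one-dose screen: cells in RPMI 1640 with 5% FBS and 2 mM L-glutamine, plated at 5,000–40,000 cells/well and preincubated 24 h at 37 °C, 5% CO2. Compound is added from a DMSO stock to a final 10 µM and incubated 48 h. Cells are TCA-fixed and stained with sulforhodamine B, read at 515 nm. Output is % growth versus untreated control, with a time-zero plate.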

[4] = tested on: DU-145; test: Growth inhibition of human DU145 cells assessed as growth percentage at 10 uM incubated for 48 hrs by sulforhodamine B assay relative to control; settings: DU-145, 48 h, read-out: Activity; how it was run: as §3
[5] = tested on: UACC-257; test: Growth inhibition of human UACC257 cells assessed as growth percentage at 10 uM incubated for 48 hrs by sulforhodamine B assay relative to control; settings: UACC-257, 48 h, read-out: Activity; how it was run: as §2
[6] = tested on: HT-29; test: Growth inhibition of human HT-29 cells assessed as growth percentage at 10 uM incubated for 48 hrs by sulforhodamine B assay relative to control; settings: HT-29, 48 h, read-out: Activity; how it was run: as §1
[7] = tested on: K562; test: Growth inhibition of human K562 cells assessed as growth percentage at 10 uM incubated for 48 hrs by sulforhodamine B assay relative to control; settings: K562, 48 h, read-out: Activity; how it was run: as §1
[8] = tested on: COLO 205; test: Growth inhibition of human COLO205 cells assessed as growth percentage at 10 uM incubated for 48 hrs by sulforhodamine B assay relative to control; settings: COLO 205, 48 h, read-out: Activity; how it was run: as §3
[9] = tested on: LOX IMVI; test: Growth inhibition of human LOXIMVI cells assessed as growth percentage at 10 uM incubated for 48 hrs by sulforhodamine B assay relative to control; settings: read-out: Activity; how it was run: as §1
[10] = tested on: KM12; test: Growth inhibition of human KM12 cells assessed as growth percentage at 10 uM incubated for 48 hrs by sulforhodamine B assay relative to control; settings: KM12, 48 h, read-out: Activity; how it was run: as §1
[11] = tested on: NCI/ADR-RES; test: Growth inhibition of human NCI/ADR-RES cells assessed as growth percentage at 10 uM incubated for 48 hrs by sulforhodamine B assay relative to control; settings: read-out: Activity; how it was run: as §1
[12] = tested on: HL-60(TB); test: Growth inhibition of human HL-60(TB) cells assessed as growth percentage at 10 uM incubated for 48 hrs by sulforhodamine B assay relative to control; settings: HL-60, 48 h, read-out: Activity
How it was run: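 NCI-60 single-dose screen. Cells in RPMI 1640 with 5% FBS and 2 mM L-glutamine are plated at 5,000–40,000 cells/well and preincubated overnight at 37 °C, 5% CO2. Compound is added from a DMSO stock at 10 µM final for 48 h. Cells are TCA-fixed (suspension cells 16% final) and stained with SRB. Absorbance is read at 515 nm, and percentage growth is calculated against untreated controls with a time-zero plate.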

[13] = tested on: SK-MEL-28; test: Growth inhibition of human SK-MEL-28 cells assessed as growth percentage at 10 uM incubated for 48 hrs by sulforhodamine B assay relative to control; settings: SK-MEL-28, 48 h, read-out: Activity; how it was run: as §2
[14] = tested on: U-251; test: Growth inhibition of human U251 cells assessed as growth percentage at 10 uM incubated for 48 hrs by sulforhodamine B assay relative to control; settings: U-251, 48 h, read-out: Activity; how it was run: as §2
[15] = tested on: SK-MEL-5; test: Growth inhibition of human SK-MEL-5 cells assessed as growth percentage at 10 uM incubated for 48 hrs by sulforhodamine B assay relative to control; settings: SK-MEL-5, 48 h, read-out: Activity; how it was run: as §2
[16] = tested on: HCT-116; test: Growth inhibition of human HCT116 cells assessed as growth percentage at 10 uM incubated for 48 hrs by sulforhodamine B assay relative to control; settings: HCT-116, 48 h, read-out: Activity; how it was run: as §3
[17] = tested on: OVCAR-3; test: Growth inhibition of human OVCAR3 cells assessed as growth percentage at 10 uM incubated for 48 hrs by sulforhodamine B assay relative to control; settings: OVCAR-3, 48 h, read-out: Activity; how it was run: as §1
[18] = tested on: SW-620; test: Growth inhibition of human SW620 cells assessed as growth percentage at 10 uM incubated for 48 hrs by sulforhodamine B assay relative to control; settings: SW-620, 48 h, read-out: Activity; how it was run: as §2
[19] = tested on: SN12C; test: Growth inhibition of human SN12C cells assessed as growth percentage at 10 uM incubated for 48 hrs by sulforhodamine B assay relative to control; settings: read-out: Activity; how it was run: as §2
[20] = tested on: OVCAR-8; test: Growth inhibition of human OVCAR8 cells assessed as growth percentage at 10 uM incubated for 48 hrs by sulforhodamine B assay relative to control; settings: OVCAR-8, 48 h, read-out: Activity; how it was run: as §2
[21] = tested on: A549; test: Growth inhibition of human A549/ATCC cells assessed as growth percentage at 10 uM incubated for 48 hrs by sulforhodamine B assay relative to control; settings: A549, 48 h, read-out: Activity; how it was run: as §3
[22] = tested on: SF-295; test: Growth inhibition of human SF295 cells assessed as growth percentage at 10 uM incubated for 48 hrs by sulforhodamine B assay relative to control; settings: SF-295, 48 h, read-out: Activity; how it was run: as §2
[23] = tested on: HCT-15; test: Growth inhibition of human HCT15 cells assessed as growth percentage at 10 uM incubated for 48 hrs by sulforhodamine B assay relative to control; settings: HCT-15, 48 h, read-out: Activity; how it was run: as §3
[24] = tested on: UACC-62; test: Growth inhibition of human UACC62 cells assessed as growth percentage at 10 uM incubated for 48 hrs by sulforhodamine B assay relative to control; settings: UACC-62, 48 h, read-out: Activity; how it was run: as §2

| SMILES | growth at 10 µM [1] | growth at 10 µM [2] | growth at 10 µM [3] | growth at 10 µM [4] | growth at 10 µM [5] | growth at 10 µM [6] | growth at 10 µM [7] | growth at 10 µM [8] | growth at 10 µM [9] | growth at 10 µM [10] | growth at 10 µM [11] | growth at 10 µM [12] | growth at 10 µM [13] | growth at 10 µM [14] | growth at 10 µM [15] | growth at 10 µM [16] | growth at 10 µM [17] | growth at 10 µM [18] | growth at 10 µM [19] | growth at 10 µM [20] | other results |
| --- | --- | --- | --- | --- | --- | --- | --- | --- | --- | --- | --- | --- | --- | --- | --- | --- | --- | --- | --- | --- | --- |
| CC1=C(C(=O)OC(C)C)C(c2ccc3c(c2)OCO3)NC(=O)N1 (racemic) | 104% | 113% | 116% | 108% | 104% | 103% | 119% | 124% | 96.3% | 106% | 105% | 108% | 108% | 100% | 97.6% | 96.4% | 114% | 109% | 92.3% | 100% | growth at 10 µM [21]: 106%; growth at 10 µM [22]: 104%; growth at 10 µM [23]: 99.7%; growth at 10 µM [24]: 94.9% |
| O=C1NC2=C(C(=O)c3ccccc32)C(c2ccc3c(c2)OCO3)N1 (racemic) | 109% | 98.8% | 107% | 114% | 100% | 107% | 104% | 115% | 96.8% | 111% | 109% | 98.9% | 114% | 100% | 101% | 108% | 115% | 104% | 100% | 102% | growth at 10 µM [21]: 106%; growth at 10 µM [22]: 103%; growth at 10 µM [23]: 105%; growth at 10 µM [24]: 101% |
| CC1(C)CC(=O)C2=C(C1)NC(=O)NC2c1ccc2c(c1)OCO2 (racemic) | 111% | 118% | 109% | 107% | 102% | 114% | 108% | 125% | 99.3% | 108% | 104% | 97.6% | 111% | 103% | 100% | 101% | 115% | 109% | 105% | 104% | growth at 10 µM [21]: 108%; growth at 10 µM [22]: 112%; growth at 10 µM [23]: 103%; growth at 10 µM [24]: 107% |
| CC1=C(C(=O)c2ccccc2)C(c2ccc3c(c2)OCO3)NC(=S)N1 (racemic) | 79.1% | 59.5% | 62.2% | 78.7% | 57.2% | 18.5% | 24.6% | 47.6% | 36.2% | 20% | 43.3% | 2.6% | 70.9% | 37.5% | 28.2% | 20.1% | 12.9% | 24.2% | 51.4% | 46.7% | growth at 10 µM [21]: 40.3%; growth at 10 µM [22]: 51.2%; growth at 10 µM [23]: 33.7%; growth at 10 µM [24]: 51.6% |
| CC(=O)C1=C(C)NC(=S)NC1c1ccc2c(c1)OCO2 (racemic) | 104% | 102% | 108% | 111% | 102% | 106% | 98.6% | 109% | 98.7% | 109% | 112% | 96.4% | 116% | 98.2% | 100% | 104% | 109% | 106% | 104% | 103% | growth at 10 µM [21]: 105%; growth at 10 µM [22]: 104%; growth at 10 µM [23]: 108%; growth at 10 µM [24]: 98.6% |
